Here are results for five compounds from ChEMBL document CHEMBL3244385, “Antitumor anthracycline antibiotics. Structure-activity and structure-cardiotoxicity relationships of rubidazone analogues” (J Med Chem, 1978).

Series [1] has as its system P388. The series can be described thus: In vivo antitumor activity against mouse P388 cells allografted in BDF/CDF mouse assessed as host survival time at 16 mg/kg, ip administered on days 1 to 9 relative to control. Type of series: functional. Conditions: route intraperitoneal. The procedure, abridged:
(§1)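 P-388 lymphocytic leukemia, 10⁶ cells injected ip into BDF or CDF mice on day 0; drug given ip daily on days 1-9 at the stated dose. Read-out T/C: average survival time of treated mice as percent of untreated controls. Assays run by NCI Drug Research and Development Program.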

The subject of series [2] is P388. Description: In vivo antitumor activity against mouse P388 cells allografted in BDF/CDF mouse assessed as host survival time at 2 mg/kg, ip administered on days 1 to 9 relative to control. Conditions: route intraperitoneal. Format: functional. The procedure, abridged: as §1
The nature of series [3]: Dissociation constant, pKa of Ar-COOH group of the compound. Format: physicochemical.
For series [4], the system named is P388. Description: In vivo antitumor activity against mouse P388 cells allografted in BDF/CDF mouse assessed as host survival time at 0.125 mg/kg, ip administered on days 1 to 9 relative to control. Conditions: route intraperitoneal. Type of series: functional. In outline: as §1
In series [5] the test system is P388. Description: In vivo antitumor activity against mouse P388 cells allografted in BDF/CDF mouse assessed as host survival time at 1 mg/kg, ip administered on days 1 to 9 relative to control. Conditions: route intraperitoneal. Type of series: functional. The procedure, abridged:
as §1

The species entered for series [6] is Rattus norvegicus. The series can be described thus: Cardiotoxicity in rat ECG model relative to adriamycin. Conditions: in vivo.
The nature of series [7]: Partition coefficient, log P of the compound. Type of series: physicochemical. Conditions: octanol/water.
Series [8] relates to Calf thymus DNA. The series can be described thus: Binding affinity to calf thymus DNA assessed as change in melting temperature at 5 uM by spectrophotometer analysis. Format: nucleic-acid assay. Conditions: Bos taurus. The procedure, abridged:
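Drug dissolved in Me2SO, diluted with buffer, then mixed with calf thymus DNA. Final mix: 0.01 M phosphate pH 7, 5×10^-5 M DNA, 5×10^-6 M drug, 10^-5 M EDTA, 5% Me2SO. Absorbance at 259 nm recorded every 30 s while heating at 18 °C/h. Tm is the midpoint of the corrected curve; the shift is taken against DNA alone.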

In series [9] the test system is P388. Description: In vivo antitumor activity against mouse P388 cells allografted in BDF/CDF mouse assessed as host survival time at 4 mg/kg, ip administered on days 1 to 9 relative to control. Type of series: functional. Conditions: route intraperitoneal. The procedure, abridged: as §1
For series [10], the species on record is Rattus norvegicus. Description: Cardiotoxicity in rat ECG model. Conditions: in vivo.
Series [11] is described as follows: Half life in 0.01 M phosphate buffer at 10 uM at pH 7.4 at 50 degC. Format: physicochemical. In outline: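 Drug at 1×10^-5 M in 0.01 M phosphate, pH 7.4, 50 °C, no DNA. Absorbance followed continuously for 3 h at a drug-specific wavelength (345 or 259 nm). Buffer baseline subtracted. Data fit to A = ΣA0 + c·e^(-kt), with ΣA0 the absorbance of daunorubicin plus the […], and t1/2 derived from the fit.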

Series [12] has as its system P388. The series can be described thus: In vivo antitumor activity against mouse P388 cells allografted in BDF/CDF mouse assessed as host survival time at 0.5 mg/kg, ip administered on days 1 to 9 relative to control. Type of series: functional. Conditions: route intraperitoneal. In outline: as §1
For series [13], the system named is P388. The series can be described thus: In vivo antitumor activity against mouse P388 cells allografted in BDF/CDF mouse assessed as host survival time at 8 mg/kg, ip administered on days 1 to 9 relative to control. Conditions: route intraperitoneal. Format: functional. In outline: as §1
Series [14] relates to P388. The series can be described thus: In vivo antitumor activity against mouse P388 cells allografted in BDF/CDF mouse assessed as host survival time at 0.25 mg/kg, ip administered on days 1 to 9 relative to control. Format: functional. Conditions: route intraperitoneal. In outline: as §1
Series [15] relates to L1210. Description: Inhibition of DNA synthesis in mouse L1210 cells. Type of series: functional. Conditions: read-out: ED50 (the source's name).
Series [16] relates to L1210. The series can be described thus: Inhibition of RNA synthesis in mouse L1210 cells. Conditions: read-out: ED50 (the source's name). Type of series: functional.
The nature of series [17]: Drug metabolism in 0.01 M phosphate buffer assessed as hydrolysis rate after 3 hrs at 50 degC.

On to `COc1cccc2c1C(=O)c1c(O)c3c(c(O)c1C2=O)C[C@@](O)(/C(C)=N/NC(=O)c1ccc(N(C)C)cc1)C[C@@H]3O[C@H]1C[C@H](N)[C@H](O)[C@H](C)O1.Cl`, for which the T/C in series [1] amounted to 89%; in series [2], 181%; in series [4], 94%; in series [5], 154%; in series [9], 172%; in series [12] it was 154%. Also, the T/C was found to be 136% in series [13] and 111% in series [14]. The same compound came in with a pKa in [3] of 4.97. Also, the Ratio in series [6] was 0.8. Also, in [7], the logP stood at 1.22. Further, the ΔTm in [8] stood at 10.7 °C. In [10], this compound yielded an MCCD of 12 mg/kg. In [11], this compound had a half-life at 10 µM of 9.23 h. The EC50 in series [15] was found to be 2600 nM; in series [16], 2500 nM.
As for `COc1cccc2c1C(=O)c1c(O)c3c(c(O)c1C2=O)C[C@@](O)(/C(C)=N/NC(=O)c1ccccc1)C[C@@H]3O[C@H]1C[C@H](N)[C@H](O)[C@H](C)O1.Cl` [ZORUBICIN HYDROCHLORIDE], the T/C in [1] was 112%; in series [2], 170%; in [5] it was 152%; in series [9], 192%; in series [12] it was 140%; in [13], 164%. Further, the T/C in series [14] is recorded as 133%. Further, the pKa in [3] is 4.19. Further, the Ratio in [6] was 1.8. The logP in series [7] is 1.04. For the same compound, in series [8], the ΔTm was 11.7 °C. Also, the MCCD in [10] was 24 mg/kg. Further, the half-life at 10 µM in [11] is 5.4 h. Further, the figures for the EC50 in [15] and in series [16] were 2200 nM and 1200 nM, respectively.
On to `COc1cccc2c1C(=O)c1c(O)c3c(c(O)c1C2=O)C[C@@](O)(/C(CO)=N/NC(=O)c1ccccc1)C[C@@H]3O[C@H]1C[C@H](N)[C@H](O)[C@H](C)O1.Cl`, for which the T/C in series [1] turned out to be 128%; in series [2], 154%; in [4], 103%; in series [5], 154%; in [9], 172%; in [12], 126%. The T/C in series [13] came out at 201%; in [14] it was 99%. This compound came in with a pKa in [3] of 4.19. The Ratio in [6] worked out at 2.4. The compound also came in with a logP in series [7] of 0.52. The ΔTm in [8] was determined as 8.9 °C. Besides, the MCCD in [10] came to 32 mg/kg. The results for the EC50 in [15] and in series [16] were 14000 nM and 8800 nM, respectively.
Turning to `COc1cccc2c1C(=O)c1c(O)c3c(c(O)c1C2=O)C[C@@](O)(/C(C)=N/NC(=O)c1ccc(Cl)cc1)C[C@@H]3O[C@H]1C[C@H](N)[C@H](O)[C@H](C)O1.Cl`, the T/C in series [1] amounted to 63%; in series [2] it was 163%; in series [4] it was 110%; in series [5] it was 145%; in series [9], 211%; in series [12] it was 139%. Also, the T/C in series [13] is reported as 109%; in [14], 145%. This compound displayed a pKa in [3] of 4.03. The Ratio in series [6] was 3.5. Further, the logP in [7] is 1.75. Besides, in series [8], the ΔTm came out at 11.4 °C. The MCCD in series [10] was found to be 48 mg/kg. The compound further returned a half-life at 10 µM in series [11] of 0.617 h. Moreover, the EC50 came out at 1900 nM in series [15] and 1000 nM in [16]. In addition, in series [17], the Drug metabolism entry is recorded as “metabolite_detected”.
For `COc1cccc2c1C(=O)c1c(O)c3c(c(O)c1C2=O)C[C@@](O)(/C(C)=N/NC(=O)c1cccc([N+](=O)[O-])c1)C[C@@H]3O[C@H]1C[C@H](N)[C@H](O)[C@H](C)O1.Cl`, the T/C in series [1] is given as 72%; in series [2], 172%; in [4], 125%; in series [5] it was 146%; in series [9] it was 190%; in [12] it was 130%. The results for the T/C in series [13] and in series [14] were 202% and 130%, respectively. In series [3], this compound gave a pKa of 3.46. In addition, the Ratio in series [6] came to 2.3. The compound also gave a logP in series [7] of 0.76. Besides, in [8], the ΔTm is 10.5 °C. In addition, in series [10], the MCCD turned out to be 32 mg/kg. Further, the EC50 in [15] stood at 3200 nM; in series [16], 2300 nM.
